Source: ChEMBL document CHEMBL1158785, “Polyoxygenated steroids from the gorgonian Isis hippuris” (J Nat Prod, 2005)
≈ marks a conversion by molar mass, not a printed value.

Columns and labels:
HepG2 = assay: Cytotoxicity against human HepG2 cells after 3 days by MTT assay; format: functional, cell-based; conditions: HepG2, 72 h
Outline: (§1)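 Freshly trypsinized cells seeded at 5000-10 000 per well, compounds added from DMSO-diluted stock; 3 days culture. Attached cells then given MTT (0.5 mg/mL, 1 h), formazan dissolved in DMSO, absorbance read at 550 nm. IC50 taken as concentration reducing cell growth by 50%.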

MCF7 = assay: Cytotoxicity against human MCF7 cells after 3 days by MTT assay; format: functional, cell-based; conditions: MCF7, 72 h; outline: as §1
MDA-MB-231 = assay: Cytotoxicity against human MDA-MB-231 cells after 3 days by MTT assay; format: functional, cell-based; conditions: MDA-MB-231, 72 h; outline: as §1
[1] = Cytotoxicity against human Hep3B cells after 3 days by MTT assay; format: functional, cell-based, Hep 3B2; conditions: 72 h; outline: as §1

## CC(=O)O[C@@H]1CC[C@@]2(C)[C@@H](CC[C@@H]3[C@@H]2[C@@H](O)C[C@]24C(=O)O[C@]5(C)[C@H]2[C@H](C[C@@H]34)O[C@]52C[C@H](C)C(C)(C)O2)C1
HepG2
  IC50: > 20 µg/mL
MCF7
  IC50: > 20 µg/mL
MDA-MB-231
  IC50: > 20 µg/mL

## CC(=O)O[C@@H]1C[C@@]2(C)[C@@H](CC[C@@H]3[C@@H]2[C@@H](O)C[C@@]2(C)[C@H]3C[C@@H]3O[C@@]4(C[C@H](C)C(C)(C)O4)[C@](C)(O)[C@@H]32)C[C@@H]1O
HepG2
  IC50: 0.56 µg/mL (≈ 1.08 µM)
[1]
  IC50: 0.1 µg/mL (≈ 0.192 µM)
MCF7
  IC50: 0.53 µg/mL (≈ 1.02 µM)
MDA-MB-231
  IC50: 0.41 µg/mL (≈ 0.787 µM)

## C[C@H]1C[C@]2(O[C@H]3C[C@H]4[C@@H]5CC[C@H]6C[C@H](O)[C@H](O)C[C@]6(C)[C@H]5[C@@H](O)C[C@@]45C(=O)O[C@]2(C)[C@@H]35)OC1(C)C
HepG2
  IC50: > 30 µg/mL
[1]
  IC50: 23.8 µg/mL (≈ 48.6 µM)
MCF7
  IC50: > 30 µg/mL
MDA-MB-231
  IC50: > 30 µg/mL

## CC(=O)O[C@H]1C[C@@H]2CC[C@@H]3[C@H]([C@@H](O)C[C@]45C(=O)O[C@]6(C)[C@H]4[C@H](C[C@@H]35)O[C@]63C[C@H](C)C(C)(C)O3)[C@@]2(C)C[C@H]1OC(C)=O
HepG2
  IC50: > 20 µg/mL
MCF7
  IC50: 19.6 µg/mL (≈ 34.1 µM)
MDA-MB-231
  IC50: > 20 µg/mL

## C[C@H]1C[C@]2(O[C@H]3C[C@H]4[C@@H]5CC[C@H]6C[C@H](O)[C@H](O)C[C@]6(C)[C@H]5[C@@H](O)C[C@]4(C)[C@H]3[C@@]2(C)O)OC1(C)C
HepG2
  IC50: 0.62 µg/mL (≈ 1.3 µM)
[1]
  IC50: 0.77 µg/mL (≈ 1.61 µM)
MCF7
  IC50: 0.59 µg/mL (≈ 1.23 µM)
MDA-MB-231
  IC50: 0.75 µg/mL (≈ 1.57 µM)

## C[C@H]1C[C@]2(O[C@H]3C[C@H]4[C@@H]5CC[C@H]6C[C@H](O)CC[C@]6(C)[C@H]5[C@@H](O)C[C@@]45C(=O)O[C@]2(C)[C@@H]35)OC1(C)C
HepG2
  IC50: > 20 µg/mL
MCF7
  IC50: > 20 µg/mL
MDA-MB-231
  IC50: > 20 µg/mL

## CC(=O)O[C@@H]1CC[C@@]2(C)[C@@H](CC[C@@H]3[C@@H]2[C@@H]2C[C@]45[C@H](O2)O[C@]2(C)[C@H]4[C@H](C[C@@H]35)O[C@]23C[C@H](C)C(C)(C)O3)C1
HepG2
  IC50: > 20 µg/mL
MCF7
  IC50: > 20 µg/mL
MDA-MB-231
  IC50: > 20 µg/mL

## CC(=O)O[C@H]1C[C@@H]2CC[C@@H]3[C@H]([C@@H]4C[C@]56[C@H](O4)O[C@]4(C)[C@H]5[C@H](C[C@@H]36)O[C@]43C[C@H](C)C(C)(C)O3)[C@@]2(C)C[C@H]1OC(C)=O
HepG2
  IC50: > 20 µg/mL
MCF7
  IC50: > 20 µg/mL
MDA-MB-231
  IC50: > 20 µg/mL

## CC(=O)O[C@H]1C[C@@H]2CC[C@@H]3[C@H]([C@@H](O)C[C@]45[C@H](O)O[C@]6(C)[C@H]4[C@H](C[C@@H]35)O[C@]63C[C@H](C)C(C)(C)O3)[C@@]2(C)C[C@H]1OC(C)=O
HepG2
  IC50: > 20 µg/mL
MCF7
  IC50: 11.4 µg/mL (≈ 19.7 µM)
MDA-MB-231
  IC50: > 20 µg/mL

## CC(=O)O[C@H]1C[C@@H]2CC[C@@H]3[C@H]([C@@H](O)C[C@@]4(C)[C@H]3C[C@@H]3O[C@]5(C[C@H](C)C(C)(C)O5)[C@](C)(O)[C@@H]34)[C@@]2(C)C[C@H]1O
HepG2
  IC50: 2.06 µg/mL (≈ 3.96 µM)
[1]
  IC50: 1.46 µg/mL (≈ 2.8 µM)
MCF7
  IC50: 2.41 µg/mL (≈ 4.63 µM)
MDA-MB-231
  IC50: 0.74 µg/mL (≈ 1.42 µM)

## CC(=O)O[C@H]1C[C@@H]2CC[C@@H]3[C@H]([C@@H](O)C[C@@]4(C)[C@H]3C[C@@H]3O[C@@]5(C[C@H](C)C(C)(C)O5)[C@](C)(O)[C@@H]34)[C@@]2(C)C[C@H]1O
HepG2
  IC50: 0.72 µg/mL (≈ 1.38 µM)
[1]
  IC50: 0.46 µg/mL (≈ 0.883 µM)
MCF7
  IC50: 1.07 µg/mL (≈ 2.05 µM)
MDA-MB-231
  IC50: 0.21 µg/mL (≈ 0.403 µM)

## CC(=O)O[C@@H]1C[C@@]2(C)[C@@H](CC[C@@H]3[C@@H]2[C@@H](O)C[C@]24C(=O)O[C@]5(C)[C@H]2[C@H](C[C@@H]34)O[C@]52C[C@H](C)C(C)(C)O2)C[C@@H]1O
HepG2
  IC50: 27.6 µg/mL (≈ 51.8 µM)
[1]
  IC50: > 30 µg/mL
MCF7
  IC50: > 30 µg/mL
MDA-MB-231
  IC50: > 30 µg/mL

## CC(=O)O[C@@H]1C[C@@]2(C)[C@@H](CC[C@@H]3[C@@H]2[C@@H](O)C[C@@]2(C)[C@H]3C[C@@H]3O[C@]4(C[C@H](C)C(C)(C)O4)[C@](C)(O)[C@@H]32)C[C@@H]1O [EPIHIPPURIN 1]
HepG2
  IC50: 4.64 µg/mL (≈ 8.91 µM)
[1]
  IC50: 0.68 µg/mL (≈ 1.31 µM)
MCF7
  IC50: 4.54 µg/mL (≈ 8.72 µM)
MDA-MB-231
  IC50: 2.64 µg/mL (≈ 5.07 µM)

## C[C@H]1C[C@]2(O[C@H]3C[C@H]4[C@@H]5CC[C@H]6C[C@H](O)CC[C@]6(C)[C@H]5[C@@H](O)C[C@]4(C)[C@H]3[C@@]2(C)O)OC1(C)C [EPIHIPPURISTANOL]
HepG2
  IC50: 0.08 µg/mL (≈ 0.173 µM)
[1]
  IC50: 0.1 µg/mL (≈ 0.216 µM)
MCF7
  IC50: 0.2 µg/mL (≈ 0.432 µM)
MDA-MB-231
  IC50: 0.13 µg/mL (≈ 0.281 µM)

## CC(=O)O[C@@H]1CC[C@@]2(C)[C@@H](CC[C@@H]3[C@@H]2[C@@H](O)C[C@]24[C@H](O)O[C@]5(C)[C@H]2[C@H](C[C@@H]34)O[C@]52C[C@H](C)C(C)(C)O2)C1 [HIPPURISTANOHEMIACETAL]
HepG2
  IC50: > 20 µg/mL
MCF7
  IC50: 12.7 µg/mL (≈ 24.5 µM)
MDA-MB-231
  IC50: > 20 µg/mL
